Hits are enriched below; roughly 1.7% of the tested compounds scored in any of these assays.
Scp1 inh = Scp-1 phosphatase inhibitors, primary screen, biochemical, colorimetric, uHTS | Carboxy-terminal domain RNA polymerase II polypeptide A small phosphatase 1 (Homo … | Recombinant Scp1, phosphopeptide, malachite green phosphate absorbance | inhibition, % at 20 µM | 340,000 compounds, 0.88% hits;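 active means inhibition above about 50% at 20 µM, limit read from the data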
Target sequence (Q9GZU7 76-261 limits assumed): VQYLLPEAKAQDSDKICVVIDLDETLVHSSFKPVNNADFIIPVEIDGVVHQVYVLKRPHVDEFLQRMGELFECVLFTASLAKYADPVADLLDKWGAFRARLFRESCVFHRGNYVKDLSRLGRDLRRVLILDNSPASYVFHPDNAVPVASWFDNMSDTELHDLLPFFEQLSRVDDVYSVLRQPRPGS
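Material – SCP-1 phosphatase catalytic domain, residues 76-261 · Buffer or medium – Acidic Tris acetate buffer with magnesium and detergent · Also added – Phospho 17-mer peptide substrate · Compound – single 20 µM dose, 1% DMSO · Times – 45 min room-temperature reaction, 5 min colour, 30 min stabiliser · Technique – Phosphate-binding colour reagent, absorbance read at 630 nm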
SUMO1-SIM PPI = modulators of SUMO1 protein-protein interactions, primary screen, biochemical, uHTS | 360,000 compounds, 0.33% hits | Small ubiquitin-related modifier 1 (Homo sapiens), P63165 | inhibition, % at 20 µM | SUMO1 binding to a labelled peptide, TR-FRET, 1 h; in the data active means inhibition above about 37%
Target sequence (P63165 whole entry, looked up): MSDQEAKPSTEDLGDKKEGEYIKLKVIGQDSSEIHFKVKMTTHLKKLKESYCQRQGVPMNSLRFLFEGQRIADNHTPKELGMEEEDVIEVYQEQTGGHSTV
LMPTP inh = LMPTP phosphatase inhibitors, primary screen, biochemical, fluorescence intensity, uHTS; Low molecular weight phosphotyrosine protein phosphatase (Homo sapiens), P24666; recombinant LMPTP-A, OMFP fluorogenic substrate; inhibition, % at 20 µM; 360,000 compounds, 0.22% hits; AID 651560, 2012;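 active means compounds that cut the enzyme signal by at least half of the control window in the single-dose screen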
Target sequence (P24666 whole entry, looked up): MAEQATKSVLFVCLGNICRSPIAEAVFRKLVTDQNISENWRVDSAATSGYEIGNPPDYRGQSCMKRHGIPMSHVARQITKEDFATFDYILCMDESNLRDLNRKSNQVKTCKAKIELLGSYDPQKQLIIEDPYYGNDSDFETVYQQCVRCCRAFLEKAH
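Assay system: LMPTP-A enzyme. Input: 0.625 nM LMPTP-A final. Probe or stimulus: 400 µM OMFP. Compound dosing: single 20 µM dose. Schedule: 50 min dark incubation at room temperature. Detection: fluorescence intensity of OMFP turnover product. Read-out: percent inhibition versus substrate-only and uninhibited controls. Benchmarks: no-enzyme low control, uninhibited high control.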
STEP block = STEP phosphatase inhibitors, primary screen, biochemical, fluorescence intensity, uHTS; 360,000 compounds, 0.25% hits; AID 588621, 2011; recombinant STEP, OMFP fluorogenic substrate; inhibition, % at 20 µM;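 active means inhibition at 20 µM, scaled per plate between control wells, above about 37%, limit read from the data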
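Measure: Control-normalized % inhibition with plate pattern correction | Test system: STEP phosphatase, cell-free reaction | Medium: pH 6.0 Bis-Tris with DTT and Tween 20 | Technique: Fluorescence, 480/540 nm | Times: Reaction 20 min, ambient temperature | Doses: Single compound dose of 20 µM, 1% DMSO final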
DNMT1 block = human DNMT1 methyltransferase inhibitors, primary screen, biochemical, molecular beacon, fluorescence, HinP1I cleavage, uHTS; AID 588458, 2011; inhibition (reported as % activation of signal), % at 10 µM; 360,000 compounds, 0.83% hits; DNA (cytosine-5)-methyltransferase 1 (Homo sapiens), P26358; in the data active means inhibition above about 50%
Large screens that a line does not name were inactive.

O=c1c2ccccc2sn1-c1cc(S(=O)(=O)N2CCOCC2)ccc1N1CCOCC1	Scp1 inh 94.1
Cc1cc(C(=O)O)ccc1-c1ccc(/C=C2\SC(=O)N(CC(=O)Nc3ccc4c(c3)OCO4)C2=O)o1	SUMO1-SIM PPI 72.8, LMPTP inh 79.5, STEP block 64.3, DNMT1 block 100.7 (no result: Scp1 inh)
Cc1ccc(Cl)cc1N1CCN(C(=O)c2cc3c(=O)n(C)c4ccccc4c3n2C)CC1	SUMO1-SIM PPI 48.3
COC(=O)CCCn1cc(CN2CC(N3CCCCC3)CS2(=O)=O)nn1 (centres undefined)	none (no result: Scp1 inh, STEP block, DNMT1 block)
COC(=O)c1cccc(Nc2nc(-c3ccncc3)nc3ccccc23)c1	SUMO1-SIM PPI 60.6
CC1CN2C(c3ccc(Cl)cc3)=CSC2=N1 (centres undefined)	none
COC(=O)c1ccccc1-c1c2ccc(=N)cc-2oc2cc(N)ccc12	DNMT1 block active
Cc1cccc(C(=O)Oc2ccc(/C=N/NC(=O)c3ccc(O)cc3)cc2)c1	none
COC(=O)c1ccc(COC(=O)c2ccccn2)cc1	none
CCN1CCN(C(=S)Nc2ccc(Cl)c(Cl)c2)CC1	none
FC(F)(F)c1cnc(C(c2ccccn2)c2ncn[nH]2)c(Cl)c1 (centres undefined)	none
COc1cc(N(C)C)ccc1C=c1c2ccccc2n2c1cc(-c1ccccc1)[n+]2C	LMPTP inh 90
O=C(CSc1ncnc2c1oc1ccccc12)Nc1nc2ccccc2s1	none
O=P(Nc1ccccc1)(Nc1ccccc1)c1ccccc1	none
Cn1nc(C(F)(F)F)c(C(=O)Nc2ccc(Cl)cc2)c1Cl	SUMO1-SIM PPI 41.0
CN1CCC[C@H]1CCNc1ccc2c(=O)c3ccccc3n(C)c2c1	SUMO1-SIM PPI 82.3
O=C(CCS(=O)(=O)c1ccccc1)N1CCN(c2ccc(F)cc2)CC1	none
O=C(CCc1nc2ccccc2c(=O)[nH]1)Nc1ccc(F)cc1	none
CCCCCOc1ccc(C2C(C(=O)c3ccc(C)o3)=C(O)C(=O)N2c2cc(C)on2)cc1 (centres undefined)	LMPTP inh 50.2
O=C(Nc1ccc(N2CCN(C(=O)c3ccco3)CC2)cc1)c1ccc([N+](=O)[O-])cc1Cl	none
CCOc1ccc2nc(SCC(=O)NC(=O)NCc3ccco3)sc2c1	none
Cc1ccc(C(=O)N/N=C/c2ccc([N+](=O)[O-])s2)cc1	Scp1 inh 104
S=C(NCCCN1CCOCC1)Nc1ccc(Cl)cc1	none
COc1ccc(CNC[C@@H](CCCCN(C)Cc2ccc(OC)cc2)N2C[C@H](c3ccccc3)N(CCc3ccc(Cl)c(Cl)c3)C(=O)C2=O)cc1	LMPTP inh 56.7
C#CCOCCOCCOCCNc1nc(N2CCN(C(=O)CCCCCCCCCCNC(=O)[C@H](CCCCN)n3cc(C[C@@H](C)CC)nn3)CC2)nc(N2CCN(C(=O)CCCCCCCCCCNC(=O)[C@H](CCCN=C(N)N)n3cc(C[C@@H](C)CC)nn3)CC2)n1	Scp1 inh 58, SUMO1-SIM PPI 72
CCC1(c2ccccc2)NC(=O)N(CC(=O)N(C)CC(=O)Nc2cccc(OC)c2)C1=O (centres undefined)	none
CC(=O)N=c1c(C#N)cc2c(=O)n3cccc(C)c3nc2n1CCCOC(C)C	none
CCOc1ccc(NC(=O)c2ccc(CNc3c(NC4CCCCC4)c(=O)c3=O)cc2)cc1	DNMT1 block 56
Cc1cccc(C(=O)O/N=C(/c2ccccc2)c2ccncc2)c1	SUMO1-SIM PPI 40
O=C(COC(=O)c1nc(Cl)ccc1Cl)Nc1ccc2[nH]c(=O)[nH]c2c1	SUMO1-SIM PPI 63
COc1ccc(N=Nc2ccc(O)c3ncccc23)cc1	SUMO1-SIM PPI 51, DNMT1 block 71
Cc1ccc(-c2cc(C(=O)N3CCCCC3)c3ccccc3n2)cc1C	none
COc1ccc(NC(=O)C2CCN(S(=O)(=O)c3ccc(Cl)c(C(F)(F)F)c3)CC2)cn1	none (no result: Scp1 inh)
NC(CSC(c1ccccc1)(c1ccccc1)c1ccc2c(c1)OCO2)C(=O)O (centres undefined)	DNMT1 block 51 (no result: Scp1 inh)
CC(=O)c1ccc2c(c1)C1C=CCC1C(C(=O)O)N2 (centres undefined)	Scp1 inh 75, SUMO1-SIM PPI 60, STEP block 70, DNMT1 block 91
